Reference: PMC3755765 (ChemMedChem, 2013)
Values after ≈ are worked out from the molar mass of the structure shown. Values joined by “and” are separate entries in the source; they are usually repeats but may differ in a detail not shown here. Identical values can stand only once. Like-named read-outs stand apart in the source and are kept apart here.

Legend:
T. gondii tachyzoites = assay: Parasite tissue culture assay: inhibition of T. gondii tachyzoites in HFF; format: cell-based, Toxoplasma gondii; settings: for Activity in the parasite-based assay: T. gondii tachyzoites; for MIC50 / IC50: Toxoplasma gondii
TgENR = biological target: T1, TgENR (Toxoplasma gondii, UniProt Q6UCJ9); assay: TgENR enzyme assay; format: biochemical; settings: for Activity in the enzyme-based assay: purified TgENR; for inhibition at 1 µM: read-out: Cpd. conc. [1 μM]/% Inh.: percentage of inhibition of TgENR; for TgENR IC50 fold lower than that of analog 9c: 38 and 54 nM vs 130 nM
T1 sequence (Q6UCJ9 28-417): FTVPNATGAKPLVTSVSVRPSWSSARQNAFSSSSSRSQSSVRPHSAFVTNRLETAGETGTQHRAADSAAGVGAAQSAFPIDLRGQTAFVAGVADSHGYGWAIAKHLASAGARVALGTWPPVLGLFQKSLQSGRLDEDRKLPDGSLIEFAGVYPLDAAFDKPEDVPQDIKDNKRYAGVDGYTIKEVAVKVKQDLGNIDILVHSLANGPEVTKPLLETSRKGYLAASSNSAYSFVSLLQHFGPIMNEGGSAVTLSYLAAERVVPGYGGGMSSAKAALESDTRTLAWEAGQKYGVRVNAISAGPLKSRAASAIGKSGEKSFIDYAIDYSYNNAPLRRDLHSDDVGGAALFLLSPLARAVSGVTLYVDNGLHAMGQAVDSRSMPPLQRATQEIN

[1] = test system: Human Foreskin Fibroblasts (HFF); assay: Toxicity for host cells; settings: for Parasite tissue culture assay HFF (HFF toxicity): human foreskin fibroblasts, highest concentration tested 10 μM
[2] = test system: P. falciparum strain D6 (CDC/Sierra Leone); assay: Malaria SYBR Green I-based fluorescence assay, strain D6; format: cell-based; settings: Plasmodium falciparum, D6, 72 h, read-out: SYBR Green D6 IC50
In short: (§1)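 Late-ring or early-trophozoite parasites at 0.3% starting parasitemia and 2% hematocrit were added to plates predosed with quadruplicate 12-point two-fold dilutions in DMSO (final […]), with mefloquine as reference. Plates were incubated 72 h at 37°C under 5% CO2/5% O2/90% N2, lysed with Tris/EDTA/Triton X/saponin buffer with SYBR Green I (final 10x), kept dark 24 h at RT, and read as RFU. A chloroquine batch control at 2000 ng/ml validated each run.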

[3] = test system: P. falciparum strain TM91C235 (WRAIR, Thailand, chloroquine resistant); assay: Malaria SYBR Green I-based fluorescence assay, strain TM91C235; format: cell-based; settings: Plasmodium falciparum, 72 h, read-out: SYBR Green C235 IC50
In short: as §1

[4] = 72 h, read-out: Parasite tissue culture assay MIC50

Row | Compound | Activity in the parasite-based assay (T. gondii tachyzoites) | MIC50 (T. gondii tachyzoites; [4]) [µM] | inhibition at 1 µM (TgENR) [%] | Parasite tissue culture assay HFF (HFF toxicity) [1] [µM] | further results
1 | COc1cc(Cn2cc(CCO)nn2)ccc1Oc1ccc(Cl)cc1Cl [Compound 8d, 2-[1-[4-(2,4-Dichlorophenoxy)-3-methoxybenzyl]-1H-1,2,3-triazol-4-yl]ethanol] | lack of activity | > 10 | 12 | > 10 | Activity in the enzyme-based assay (TgENR): lack of activity
2 | CCCCc1cn(Cc2ccc(Oc3ccc(Cl)cc3Cl)c(O)c2)nn1 [Compound 9a, 5-[(4-Butyl-1H-1,2,3-triazol-1-yl)methyl]-2-(2,4-dichlorophenoxy)phenol] | inactive | > 10 | 94 | > 10 | IC50 (TgENR): 38 nM; TgENR IC50 fold lower than that of analog 9c (TgENR): approximately 3 fold
3 | Oc1cc(Cn2cc(-c3ccccc3)nn2)ccc1Oc1ccc(Cl)cc1Cl [Compound 9b, 2-(2,4-Dichlorophenoxy)-5-[(4-phenyl-1H-1,2,3-triazol-1-yl)methyl]phenol] | inactive | > 10 | 93 | > 10 | IC50 (TgENR): 54 nM; TgENR IC50 fold lower than that of analog 9c (TgENR): ~2 fold
4 | Oc1cc(Cn2ccnn2)ccc1Oc1ccc(Cl)cc1Cl [Compound 9c, 2-(2,4-Dichlorophenoxy)-5-(1H-1,2,3-triazol-1-ylmethyl)phenol] | – | 10 (≈ 3.36 µg/mL) | 93 | >10 | IC50 (TgENR): 130 nM; IC50 [2]: 4.71 µM and 1.58 µg/mL; IC50 [3]: > 2 µg/mL
5 | CCCCc1cn(Cc2ccc(Oc3ccc(Cl)cc3O)c(Cl)c2)nn1 [Compound 16a, 2-[4-[(4-Butyl-1H-1,2,3-triazol-1-yl)methyl]-2-chlorophenoxy]-5-chlorophenol] | – | 0.25 (≈ 0.0981 µg/mL) | 90 | >10 | IC50 (T. gondii tachyzoites; read-out: IC50 (MIC50) against Toxoplasma gondii tachyzoites): 250 nM; TgENR IC50 fold higher than that of 16c (TgENR; 43 vs 26 nM): 1.6 fold; Toxicity to the host cells [1]: without apparent toxicity to the host cells
6 | Oc1cc(Cl)ccc1Oc1ccc(Cn2cc(-c3ccccc3)nn2)cc1Cl [Compound 16b, 5-Chloro-2-[2-chloro-4-[(4-phenyl-1H-1,2,3-triazol-1-yl)methyl]phenoxy]phenol] | activity comparable to or better than that of triclosan | 1 (≈ 0.412 µg/mL) | 82 | >10 | –
7 | CCCCc1cc(-c2ccc(Oc3ccc(Cl)cc3Cl)c(O)c2)no1 [Compound 20a, 5-(5-Butyl-1,2-oxazol-3-yl)-2-(2,4-dichlorophenoxy)phenol] | completely inactive | > 10 | 59 | > 10 | Activity in the enzyme-based assay (TgENR): completely inactive
8 | Oc1cc(-c2cc(-c3ccccc3)on2)ccc1Oc1ccc(Cl)cc1Cl [Compound 20b, 2-(2,4-Dichlorophenoxy)-5-(5-phenyl-1,2-oxazol-3-yl)phenol] | completely inactive | > 10 | 40 | > 10 | Activity in the enzyme-based assay (TgENR): completely inactive
9 | C[Si](C)(C)c1cc(-c2ccc(Oc3ccc(Cl)cc3Cl)c(O)c2)no1 [Compound 20c, 2-(2,4-Dichlorophenoxy)-5-[5-(trimethylsilyl)-1,2-oxazol-3-yl]phenol] | – | 7 (≈ 2.76 µg/mL) | 25 | > 10 | –
10 | CCCCc1cc(-c2ccc(Oc3ccc(Cl)cc3O)c(Cl)c2)no1 [Compound 24a, 2-[4-(5-Butyl-1,2-oxazol-3-yl)-2-chlorophenoxy]-5-chlorophenol] | – | 8 (≈ 3.03 µg/mL) | 92 | >10 | IC50 (TgENR): 18 nM
11 | Oc1cc(Cl)ccc1Oc1ccc(-c2cc(-c3ccccc3)on2)cc1Cl [Compound 24b, 5-Chloro-2-[2-chloro-4-(5-phenyl-1,2-oxazol-3-yl)phenoxy]phenol] | – | 10 (≈ 3.98 µg/mL) | 88 | >10 | IC50 (TgENR): 28 nM
12 | N#Cc1ccc(Oc2ccc(Cl)cc2Cl)c(O)c1 [Compound 27, 4-(2,4-Dichlorophenoxy)-3-hydroxybenzonitrile] | – | 2 (≈ 0.56 µg/mL) | 97 | > 10 | –
13 | O=C(Nc1ccccc1)c1ccc(Oc2ccc(Cl)cc2Cl)c(O)c1 [Compound 30a, 4-(2,4-Dichlorophenoxy)-3-hydroxy-N-phenylbenzamide] | – | > 10 | 7 | >10 | IC50 [2]: > 2 µg/mL; IC50 [3]: > 2 µg/mL
14 | CCCCN(CCCC)C(=O)c1ccc(Oc2ccc(Cl)cc2Cl)c(O)c1 [Compound 30b, 4-(2,4-Dichlorophenoxy)-3-hydroxy-N,N-dibutylbenzamide] | – | > 10 | 44 | >10 | IC50 [2]: 400 nM and 0.166 µg/mL; IC50 [3]: 600 nM and 0.247 µg/mL
15 | O=C(c1ccc(Oc2ccc(Cl)cc2Cl)c(O)c1)N1CCOCC1 [Compound 30c, [4-(2,4-Dichlorophenoxy)-3-hydroxyphenyl](morpholin-4-yl)methanone] | – | > 10 | 43 | >10 | IC50 [2]: > 2 µg/mL; IC50 [3]: > 2 µg/mL
16 | CCCCCCNC(=O)c1ccc(Oc2ccc(Cl)cc2Cl)c(O)c1 [Compound 30d, 4-(2,4-Dichlorophenoxy)-N-hexyl-3-hydroxybenzamide] | – | > 10 | 30 | >10 | IC50 [2]: > 2 µg/mL; IC50 [3]: > 2 µg/mL
17 | Cc1cc(C(=O)NCc2ccc(Oc3ccc(Cl)cc3Cl)c(O)c2)no1 [Compound 33, N-[4-(2,4-Dichlorophenoxy)-3-hydroxybenzyl]-5-methyl-1,2-oxazole-3-carboxamide] | – | 10 (≈ 3.93 µg/mL) | 96 | – | –
18 | Cc1cc(C(=O)NCc2ccc(Oc3ccc(Cl)cc3O)c(Cl)c2)no1 [Compound 37a, N-[3-Chloro-4-(4-chloro-2-hydroxyphenoxy)benzyl]-5-methyl-1,2-oxazole-3-carboxamide] | activity comparable to or better than that of triclosan | 5 (≈ 1.97 µg/mL) | 88 | – | –
19 | O=C(NCc1ccc(Oc2ccc(Cl)cc2O)c(Cl)c1)c1cc(-c2ccccc2)on1 [Compound 37b, N-[3-Chloro-4-(4-chloro-2-hydroxyphenoxy)benzyl]-5-phenyl-1,2-oxazole-3-carboxamide] | – | > 10 | 80 | – | –
20 | O=C(NCc1ccc(Oc2ccc(Cl)cc2O)c(Cl)c1)c1ccc2cc(O)ccc2c1 [Compound 37d, N-[3-Chloro-4-(4-chloro-2-hydroxyphenoxy)benzyl]-6-hydroxynaphthalene-2-carboxamide] | – | – | 89 | – | IC50 (T. gondii tachyzoites; [4]): > 10000 nM; Activity in the enzyme-based assay (TgENR): Reasonable activity
21 | Oc1cc(CNc2ccccc2)ccc1Oc1ccc(Cl)cc1Cl [Compound 39a, 2-(2,4-Dichlorophenoxy)-5-[(phenylamino)methyl]phenol] | – | 10 (≈ 3.6 µg/mL) | 96 | >10 | IC50 (TgENR): 130 nM; IC50 [2]: 4.56 µM and 1.64 µg/mL; IC50 [3]: > 2 µg/mL
22 | CCCCCCNCc1ccc(Oc2ccc(Cl)cc2Cl)c(O)c1 [Compound 39c, 2-(2,4-Dichlorophenoxy)-5-[(hexylamino)methyl]phenol] | activity comparable to or better than that of triclosan | 3 (≈ 1.1 µg/mL) | 16 | – | Activity in the enzyme-based assay (TgENR): completely inactive; IC50 [2]: 2.75 µM and 0.857 µg/mL; IC50 [3]: > 2 µg/mL
23 | CCCCCCNCc1ccc(Oc2ccc(Cl)cc2O)c(Cl)c1 [Compound 41a, 5-Chloro-2-[2-chloro-4-[(hexylamino)methyl]phenoxy]phenol] | activity comparable to or better than that of triclosan | 1 (≈ 0.368 µg/mL) | 25 | >10 | Activity in the enzyme-based assay (TgENR): completely inactive
24 | Oc1cc(Cl)ccc1Oc1ccc(CNc2ccccc2)cc1Cl [Compound 41b, 5-Chloro-2-[2-chloro-4-[(phenylamino)methyl]phenoxy]phenol] | – | > 10 | 94 | >10 | –
